In ChEMBL document CHEMBL1125195, “Novel compounds possessing potent cAMP and cGMP phosphodiesterase inhibitory activity. Synthesis and cardiovascular effects of a series of imidazo[1,2-a]quinoxalinones and imidazo[1,5-a]quinoxalinones and their aza analogues” (J Med Chem, 1991):
Active and inactive are the calls of the source. The calls are words filed in the database; no cut-off is given here.

What was measured:
[1] = Inhibition of crude cAMP phosphodiesterase from canine […]; set-up: species or system Canis lupus familiaris
How it was run: (§1)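 Crude homogenates: cAMP PDE from canine cardiac tissue, cGMP PDE from canine thoracic aorta. Value is drug concentration (μM) giving 50% inhibition. Mean of at least three determinations, ranges within ±10%.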

[2] = In vitro increase in contractile force in ferret papillary muscle strips.; type: functional, Mustela putorius furo, Muscle tissue
How it was run: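 Ferret papillary muscle; value is drug concentration (μM) giving a 20% rise in contractile force. Mean of at least two determinations, ranges within ±10%. Inotropic effect also tested with 1 μM propranolol co-administered. NR means not reached at 100 μM.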

[3] = Inhibition of crude cGMP phosphodiesterase from canine thoracic aorta; type: tissue-based, Canis lupus familiaris; how it was run: as §1
Canis familiaris [4] = organism: Canis familiaris; assay: In vitro vascular relaxation in canine mesenteric veins precontracted with phenylephrine.; type: functional; settings: Canis lupus familiaris, Mesenteric vein
How it was run: (§2)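 Isolated vessels in warm PSS. Arteries constricted with prostaglandin F2α, veins with phenylephrine. Cumulative drug challenges, each added after relaxation plateaued. Delta force is expressed as % of agonist actual force (total minus basal) and as % of maximal relaxation. EC50 is found by linear interpolation between the points bracketing 50% relaxation. Afterwards tissues were rinsed every 10 min, reconstricted, and challenged with acetylcholine (arteries) or thrombin (veins).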

Canis familiaris [5] = organism: Canis familiaris; assay: In vitro vascular relaxation in canine coronary arteries precontracted with prostaglandin F2alpha.; type: functional; settings: Canis lupus familiaris; how it was run: as §2
Canis familiaris [6] = assay: (§3) Percent change in left ventricle contractile force in anesthetized dogs after intravenous administration at 1.0 mg/kg; type: functional, Canis lupus familiaris, Heart left ventricle
Canis familiaris [7] = assay: (§4) Percent change in left ventricle contractile force in anesthetized dogs after intravenous administration at 3.0 mg/kg; type: functional, Canis lupus familiaris, Heart left ventricle
Canis familiaris [8] = assay: (§5) Percent change in mean arterial blood pressure after intravenous administration in anesthetized dogs at 3.0 mg/kg; type: functional, Canis lupus familiaris
Canis familiaris [9] = assay: Percent change in heart rate after intravenous administration in anesthetized dogs at 3.0 mg/kg; type: functional, Canis lupus familiaris
Canis familiaris [10] = assay: (§6) Percent change in mean arterial blood pressure after intravenous administration in anesthetized dogs at 1.0 mg/kg (NC<10%); type: functional, organism-based; set-up: dose 1 mg/kg; settings: Canis lupus familiaris
Canis familiaris [11] = assay: (§7) Percent change in left ventricle contractile force in anesthetized dogs after intravenous administration at 0.3 mg/kg; type: functional, Canis lupus familiaris, Heart left ventricle
Canis familiaris [12] = assay: Percent change in mean arterial blood pressure after intravenous administration in anesthetized dogs at 0.3 mg/kg (NC<10%); type: functional, organism-based; set-up: dose 0.3 mg/kg; settings: Canis lupus familiaris
Canis familiaris [13] = assay: Percent change in heart rate after intravenous administration in anesthetized dogs at 0.3 mg/kg; type: functional, Canis lupus familiaris
Canis familiaris [14] = assay: Percent change in heart rate after intravenous administration in anesthetized dogs at 1.0 mg/kg; type: functional, Canis lupus familiaris
[15] = Inhibition of crude cAMP phosphodiesterase from canine […] (NR = no effect at 100 ug); set-up: species or system Canis lupus familiaris
How it was run: (§8)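 Crude PDEs from canine tissue homogenates: cAMP enzyme from cardiac tissue, cGMP enzyme from thoracic aorta. Value is drug concentration (μM) causing 50% inhibition. Mean of at least three determinations, ranges within ±10%.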

Canis familiaris [16] = assay: (§9) Percent change in mean arterial blood pressure after intravenous administration in anesthetized dogs at 0.3 mg/kg; type: functional, Canis lupus familiaris
How it was run: (§10)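 Anesthetized dogs, drug given intravenously at the stated dose. Percent change recorded in LV dP/dt (contractile force), heart rate and mean arterial pressure. Mean of at least four determinations; LV dP/dt ranges within ±10%.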

Canis familiaris [17] = assay: as §7; type: functional, Canis lupus familiaris, Heart left ventricle; how it was run: as §10; remark: listed apart in the source
Canis familiaris [18] = assay: Percent change heart rate after intravenous administration in anesthetized dogs at 1.0 mg/kg; type: functional, Canis lupus familiaris; how it was run: as §10
Canis familiaris [19] = assay: as §3; type: functional, Canis lupus familiaris, Heart left ventricle; how it was run: as §10; remark: listed apart in the source
Canis familiaris [20] = assay: Percent change in heart rate after intravenous administration in anesthetized dogs at 3.0 mg/kg (NC<10%); type: functional, Canis lupus familiaris; how it was run: as §10
Canis familiaris [21] = assay: as §5; type: functional, Canis lupus familiaris; how it was run: as §10; remark: listed apart in the source
Mustela putorius furo = organism: Mustela putorius furo; assay: In vitro increase in contractile force in ferret papillary muscle strips (NR = not reached at 100 ug); type: functional, tissue-based; settings: Muscle tissue
How it was run: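 Ferret papillary muscle contractile force measured in vitro; value is drug concentration (μM) giving a 20% rise in contractile force. Inotropic effect also tested with 1 μM propranolol coadministered. Mean of at least two determinations, ranges within ±10%.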

Canis familiaris [22] = assay: Percent change heart rate after intravenous administration in anesthetized dogs at 0.3 mg/kg (NC<10%); type: functional, Canis lupus familiaris; how it was run: as §10
Canis familiaris [23] = assay: as §4; type: functional, Canis lupus familiaris, Heart left ventricle; how it was run: as §10; remark: listed apart in the source
Canis familiaris [24] = assay: (§11) Percent change in mean arterial blood pressure after intravenous administration in anesthetized dogs at 1.0 mg/kg; type: functional, Canis lupus familiaris; how it was run: as §10
[25] = Inhibition of crude cGMP phosphodiesterase from canine thoracic aorta (NR = no effect at 100 ug); type: tissue-based, Canis lupus familiaris; how it was run: as §8
Canis familiaris [26] = assay: Percent change in left ventricle contractile force in anesthetized dogs after intravenous administration at 0.03 mg/kg; type: functional, Canis lupus familiaris, Heart left ventricle
Canis familiaris [27] = assay: Percent change in heart rate in anesthetized dogs after intravenous administration at 0.03 mg/kg; type: functional, Canis lupus familiaris
Canis familiaris [28] = assay: Percent change in mean arterial blood pressure after intravenous administration in anesthetized dogs at 0.1 mg/kg; type: functional, Canis lupus familiaris
Canis familiaris [29] = assay: Percent change in left ventricle contractile force in anesthetized dogs after intravenous administration at 0.1 mg/kg; type: functional, Canis lupus familiaris, Heart left ventricle
Canis familiaris [30] = assay: Percent change in mean arterial blood pressure after intravenous administration in anesthetized dogs at 0.03 mg/kg (NC<10%); type: functional, organism-based; set-up: dose 0.03 mg/kg; settings: Canis lupus familiaris
[31] = Inhibition of crude cGMP phosphodiesterase from canine thoracic aorta (NR = no effect at 100 uM); type: tissue-based, Canis lupus familiaris; how it was run: as §1
Canis familiaris [32] = assay: Percent change in heart rate after intravenous administration in anesthetized dogs at 0.1 mg/kg; type: functional, Canis lupus familiaris
Canis familiaris [33] = assay: as §9; type: functional, Canis lupus familiaris; remark: listed apart in the source
Canis familiaris [34] = assay: Percent change in mean arterial blood pressure after intravenous administration in anesthetized dogs at 0.1 mg/kg (NC<10%); type: functional, Canis lupus familiaris
Canis familiaris [35] = assay: as §6; type: functional, Canis lupus familiaris
Canis familiaris [36] = assay: Percent change heart rate after intravenous administration in anesthetized dogs at 0.1 mg/kg; type: functional, Canis lupus familiaris
Canis familiaris [37] = assay: Percent change in heart rate after intravenous administration in anesthetized dogs at 0.1 mg/kg (NC<10%); type: functional, organism-based; set-up: dose 0.1 mg/kg; settings: Canis lupus familiaris
Canis familiaris [38] = assay: as §11; type: functional, Canis lupus familiaris; remark: listed apart in the source
[39] = Inhibition of crude cAMP phosphodiesterase from canine […] (NR = no effect at 100 uM); set-up: species or system Canis lupus familiaris; how it was run: as §1
Canis familiaris [40] = assay: Percent change in left ventricle contractile force in anesthetized dogs after intravenous administration at 0.3 mg/kg (NC <10%); type: functional, organism-based; set-up: dose 0.3 mg/kg; settings: Canis lupus familiaris, Heart left ventricle
Canis familiaris [41] = assay: Percent change in heart rate after intravenous administration in anesthetized dogs at 0.3 mg/kg (NC<10%); type: functional, organism-based; set-up: dose 0.3 mg/kg; settings: Canis lupus familiaris
Canis familiaris [42] = assay: Percent change in heart rate after intravenous administration in anesthetized dogs at 1.0 mg/kg (NC<10%); type: functional, organism-based; set-up: dose 1 mg/kg; settings: Canis lupus familiaris

IC50 [1]	IC50 [3]	EC50 (Canis familiaris [4])	EC50 (Canis familiaris [5])	Compound	CFC20 [2]	also measured
42 µM	36 µM	0.4 µM	5.1 µM	Cc1cn2c(n1)c(O)nc1ccccc12	11 µM	–
2 µM	0.4 µM	0.8 µM	1.7 µM	CCc1nc(C)c2c(O)nc3ccccc3n12	0.2 µM	Delta (Canis familiaris [6]): 85%; Delta (Canis familiaris [7]): 135%; Delta (Canis familiaris [8]): -40%; Delta (Canis familiaris [9]): 65%; Delta (Canis familiaris [10]): <10% change from control; Delta (Canis familiaris [11]): 39%; Delta (Canis familiaris [12]): <10% change from control; Delta (Canis familiaris [13]): 22%; Delta (Canis familiaris [14]): 42%
0.8 µM	0.9 µM	0.05 µM	0.7 µM	CCc1nc(C)c2c(O)nc3ccc(N4CCOCC4)cc3n12	0.5 µM	–
6 µM	13 µM	3.1 µM	28 µM	Oc1nc2ccc(-n3ccnc3)cc2n2ccnc12	3.1 µM	–
20 µM	28 µM	1 µM	5.5 µM	CC(C)Cn1c(=O)n(C)c(=O)c2nc[nH]c21 [ISOBUTYLMETHYLXANTHINE]	1.5 µM	Delta (Canis familiaris [34]): <10%; Delta (Canis familiaris [17]): 41%; Delta (Canis familiaris [18]): 45%; Delta (Canis familiaris [19]): 69%; Delta (Canis familiaris [29]): 25%; Delta (Canis familiaris [13]): 32%; Delta (Canis familiaris [24]): -18%; Delta (Canis familiaris [35]): <10%; Delta (Canis familiaris [36]): 17%
1 µM	7 µM	0.5 µM	0.3 µM	CCc1ncc2c(O)nc3cccnc3n12	0.1 µM	Delta (Canis familiaris [6]): 76%; Delta (Canis familiaris [28]): -17%; Delta (Canis familiaris [29]): 31%; Delta (Canis familiaris [37]): <10% change from control; Delta (Canis familiaris [11]): 40%; Delta (Canis familiaris [13]): 30%; Delta (Canis familiaris [38]): -40%; Delta (Canis familiaris [33]): -25%; Delta (Canis familiaris [14]): 50%
5 µM	39 µM	9.3 µM	14 µM	Oc1nc2ccc(-n3ccnc3)nc2n2ccnc12	0.5 µM	–
22 µM	38 µM	3.4 µM	11 µM	CCc1nc(C)c2c(N)nc3ccccc3n12	–	–
6 µM	24 µM	1.1 µM	5.5 µM	Cc1nccn1-c1ccc2nc(O)c3cnc(C)n3c2c1	1.2 µM	–

The remaining lines, values behind:

Compound	IC50 [1]	IC50 [3]	EC50 (Canis familiaris [4])	EC50 (Canis familiaris [5])	CFC20 [2]	also measured
Cc1ncc2c(O)nc3ccc(-n4ccnc4)cc3n12	8 µM	19 µM	2.8 µM	30 µM	2 µM	–
CCc1ncc2c(O)nc3ccncc3n12	5 µM	5 µM	2.2 µM	5.2 µM	0.3 µM	–
O=[N+]([O-])OCC(CO[N+](=O)[O-])O[N+](=O)[O-] [NITROGLYCERIN]	–	–	0.007 µM	0.01 µM	–	IC50 [15]: Not Active; Delta (Canis familiaris [16]): -20%; Delta (Canis familiaris [17]): -9%; Delta (Canis familiaris [18]): <10%; Delta (Canis familiaris [19]): -14%; Delta (Canis familiaris [20]): <10%; Delta (Canis familiaris [21]): -39%; CFC20 (Mustela putorius furo): inactive; Delta (Canis familiaris [22]): <10%; Delta (Canis familiaris [23]): -17%; Delta (Canis familiaris [24]): -30%; IC50 [25]: Not Active
Cc1[nH]c(=O)c(C#N)cc1-c1ccncc1 [MILRINONE]	6 µM	–	0.7 µM	1.6 µM	0.5 µM	Delta (Canis familiaris [26]): 31%; Delta (Canis familiaris [27]): 12%; Delta (Canis familiaris [28]): -15%; Delta (Canis familiaris [29]): 58%; Delta (Canis familiaris [30]): <10% change from control; Delta (Canis familiaris [11]): 82%; IC50 [31]: Not reached; Delta (Canis familiaris [13]): 34%; Delta (Canis familiaris [32]): 20%; Delta (Canis familiaris [33]): -33%
CCc1ncc2c(O)nc3ccc(-n4ccnc4)cc3n12	2 µM	3 µM	0.3 µM	5.3 µM	1.2 µM	–
Oc1nc2ccccc2n2ccnc12	49 µM	44 µM	–	–	10 µM	–
CCc1nccn1-c1ncnc2c1nc(O)c1cnc(CC)n12	–	14 µM	23 µM	59 µM	–	IC50 [39]: Not reached
Oc1nc2cccnc2n2ccnc12	44 µM	27 µM	10 µM	11 µM	2.2 µM	Delta (Canis familiaris [6]): 42%; Delta (Canis familiaris [40]): <10% change from control; Delta (Canis familiaris [7]): 81%; Delta (Canis familiaris [8]): -40%; Delta (Canis familiaris [9]): 24%; Delta (Canis familiaris [10]): <10% change from control; Delta (Canis familiaris [12]): <10% change from control; Delta (Canis familiaris [41]): <10% change from control; Delta (Canis familiaris [42]): <10% change from control
CCc1nc(C)c2c(O)nc3ccc(-n4ccnc4)cc3n12	2 µM	4 µM	0.4 µM	1.7 µM	0.6 µM	–
Cc1nccn1-c1ccc2nc(O)c3cnc(C)n3c2n1	1 µM	3 µM	2 µM	24 µM	0.4 µM	–
CCc1nc(C)c2c(=O)n(C)c3ccccc3n12	18 µM	17 µM	3.8 µM	12 µM	2.3 µM	–
CCc1nc(C)cn1-c1ccc2nc(O)c3c(C)nc(CC)n3c2c1	0.4 µM	0.3 µM	0.1 µM	0.5 µM	1 µM	–
Cc1ncc2c(O)nc3ccccc3n12	16 µM	27 µM	2.8 µM	49 µM	2.1 µM	–
